# Experiments:
# [1] = system: Mus musculus; assay: Toxicity in athymic nude mouse xenografted with human HT-29 cells assessed as mortality at 0.9 mg/kg, ip administered for 4 weeks; format: organism-based; conditions: in vivo, 672 h
# Outline: (§1)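 Female athymic nude mice, 7–9 weeks old, received 1.74 × 10^6 HT-29 cells subcutaneously in the right flank in 50% Matrigel/McCoy's 5A. Randomized at 110 mm3, 10 per group. Intraperitoneal dosing in USP saline (0.2 mL) over a 28-day period on the stated schedule. Body weights were taken twice weekly; clinical signs and survival were recorded.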
# [2] = Chemical stability of the compound in buffer assessed as pseudo-first-order rate constant at 60 degC at pH 7.4 by Arrhenius plot analysis; format: physicochemical
# [3] = system: Mus musculus; assay: Toxicity in athymic nude mouse xenografted with human HT-29 cells assessed as mortality at 0.9 mg/kg, ip administered for 2 weeks; format: organism-based; conditions: in vivo, 336 h
# [4] = Chemical stability of the compound in buffer assessed as compound remaining at pH 1 after 2 hrs by HPLC analysis; format: physicochemical; conditions: read-out: Stability
# [5] = system: Mus musculus; assay: Toxicity in athymic nude mouse xenografted with human A2780 cells assessed as dehydration at 1.2 mg/kg, po administered for 30 days; format: organism-based; conditions: in vivo, 720 h
# Outline: (§2)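 Female athymic nude mice, 7–9 weeks old, received 2.5 × 10^6 A2780 cells subcutaneously in the flank in 50% Matrigel/RPMI 1640. Mice were randomized at a mean tumor volume of 188 mm3, 10 per group. Daily oral gavage in USP saline (0.2 mL) for 30 days, dosed on group-mean body weight. Clinical signs, survival and body weights were recorded.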
# [6] = Chemical stability of the compound in buffer assessed as pseudo-first-order rate constant at 4 degC at pH 7.4 by Arrhenius plot analysis; format: physicochemical
# Outline: (§3)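 Pseudo-first-order kobsd at each temperature was fitted to an Arrhenius plot, which was extrapolated to 25 and 4 °C. t1/2 and t90 (time for 10% loss) were calculated from the extrapolated kobsd.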
# [7] = Chemical stability of the compound in buffer assessed as compound remaining at pH 7.4 after 8 hrs by HPLC analysis; format: physicochemical; conditions: read-out: Stability
# [8] = Chemical stability of the compound in buffer assessed as compound remaining at pH 1 after 1 hr by HPLC analysis; format: physicochemical; conditions: read-out: Stability
# [9] = Chemical stability of the compound in buffer assessed as compound remaining at pH 2 after 1 hr by HPLC analysis; format: physicochemical; conditions: read-out: Stability
# [10] = Chemical stability of the compound in buffer assessed as compound remaining at pH 2 after 2 hrs by HPLC analysis; format: physicochemical; conditions: read-out: Stability
# [11] = Aqueous solubility of the compound in Tris buffer at pH 7.4 at room temperature by HPLC analysis; format: physicochemical
# Outline: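 About 5 mg solid was added to Tris buffer pH 7.4 in triplicate to saturation, then sonicated and vortexed. Samples were shaken at 25 °C for 24 h. Excess solid was removed by centrifugation and filtration, and the diluted filtrate was quantified by reverse-phase C18 HPLC with photodiode array detection, using an acetonitrile/10 mM sodium phosphate pH 7 gradient.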
# [12] = system: Mus musculus; assay: Toxicity in athymic nude mouse xenografted with human A2780 cells assessed as morbidity at 0.6 to 0.9 mg/kg, po administered for 30 days; format: organism-based; conditions: in vivo, 720 h; outline: as §2
# [13] = Chemical stability of the compound in buffer assessed as compound remaining at pH 6 after 2 hrs by HPLC analysis; format: physicochemical; conditions: read-out: Stability
# [14] = Shelf life of the compound in buffer assessed as time for 10% loss of compound at 4 degC at pH 7.4; format: physicochemical; outline: as §3
# [15] = system: Mus musculus; assay: Toxicity in athymic nude mouse xenografted with human HT-29 cells assessed as necrosis at 0.9 mg/kg, ip administered 14 days measured post last dose; format: organism-based; conditions: in vivo, 336 h; outline: as §1
# [16] = Chemical stability of the compound in buffer assessed as compound remaining at pH 9 after 8 hrs by HPLC analysis; format: physicochemical; conditions: read-out: Stability
# [17] = Stability of the compound in simulated gastric fluid assessed as compound remaining after 24 hrs by HPLC analysis
# [18] = Chemical stability of the compound in buffer assessed as compound remaining at pH 4 after 1 hr by HPLC analysis; format: physicochemical; conditions: read-out: Stability
# [19] = Chemical stability of the compound in buffer assessed as compound remaining at pH 4 after 8 hrs by HPLC analysis; format: physicochemical; conditions: read-out: Stability
smiles,measurement,setting,value
CC(C)[C@]12O[C@H]1[C@@H]1O[C@]13[C@]1(O[C@H]1C[C@H]1C4=C(CC[C@@]13C)C(=O)OC4)[C@@H]2OCOP(=O)([O-])[O-].[Na+].[Na+] [MINNELIDE],Activity,[1],Toxic
same,K,[2],0.002482 h⁻¹
same,Activity,[3],Toxic
same,remaining at 2 h,[4],79%
same,Activity,[5],Toxic
same,K,[6],6.5 ×10⁻⁶ /hr
same,remaining at 8 h,[7],100%
same,remaining at 1 h,[8],89%
same,remaining at 1 h,[9],98%
same,remaining at 2 h,[10],97%
same,solubility,[11],61 mg/mL
same,Activity,[12],Toxic
same,remaining at 2 h,[13],100%
same,Time,[14],1.9 yr
same,Activity,[15],Toxic
same,remaining at 8 h,[16],100%
same,remaining at 24 h,[17],0%
same,remaining at 1 h,[18],100%
same,remaining at 8 h,[19],99%
